The target in experiment [1] is T1, 72 kDa type IV collagenase (Homo sapiens, UniProt P08253). Nature of the experiment: Inhibition of MMP2 at 5 uM.
Target sequence in this assay (P08253 110-660 limits assumed): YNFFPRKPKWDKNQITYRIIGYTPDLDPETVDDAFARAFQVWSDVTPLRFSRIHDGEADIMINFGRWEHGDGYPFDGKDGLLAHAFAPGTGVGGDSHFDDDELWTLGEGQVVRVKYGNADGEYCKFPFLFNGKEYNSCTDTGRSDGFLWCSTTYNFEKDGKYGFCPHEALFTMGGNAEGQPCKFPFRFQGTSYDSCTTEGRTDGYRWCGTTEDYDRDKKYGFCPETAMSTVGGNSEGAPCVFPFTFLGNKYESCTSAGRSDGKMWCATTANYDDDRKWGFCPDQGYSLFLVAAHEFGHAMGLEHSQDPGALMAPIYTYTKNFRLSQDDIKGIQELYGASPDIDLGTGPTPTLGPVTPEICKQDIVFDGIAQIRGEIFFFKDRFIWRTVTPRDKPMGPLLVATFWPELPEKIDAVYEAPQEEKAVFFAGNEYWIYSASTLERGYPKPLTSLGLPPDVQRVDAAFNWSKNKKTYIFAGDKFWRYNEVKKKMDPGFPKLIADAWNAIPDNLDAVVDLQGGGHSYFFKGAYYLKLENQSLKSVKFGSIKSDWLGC
Experiment [2] concerns the target T1, 72 kDa type IV collagenase. The experiment is described as follows: Inhibition of MMP2 at 50 uM.
Target sequence in this assay (P08253 110-660 limits assumed): as above
Experiment [3] addresses T1, 72 kDa type IV collagenase. The experiment is described as follows: Inhibition of MMP2.
Target sequence in this assay (P08253 whole entry): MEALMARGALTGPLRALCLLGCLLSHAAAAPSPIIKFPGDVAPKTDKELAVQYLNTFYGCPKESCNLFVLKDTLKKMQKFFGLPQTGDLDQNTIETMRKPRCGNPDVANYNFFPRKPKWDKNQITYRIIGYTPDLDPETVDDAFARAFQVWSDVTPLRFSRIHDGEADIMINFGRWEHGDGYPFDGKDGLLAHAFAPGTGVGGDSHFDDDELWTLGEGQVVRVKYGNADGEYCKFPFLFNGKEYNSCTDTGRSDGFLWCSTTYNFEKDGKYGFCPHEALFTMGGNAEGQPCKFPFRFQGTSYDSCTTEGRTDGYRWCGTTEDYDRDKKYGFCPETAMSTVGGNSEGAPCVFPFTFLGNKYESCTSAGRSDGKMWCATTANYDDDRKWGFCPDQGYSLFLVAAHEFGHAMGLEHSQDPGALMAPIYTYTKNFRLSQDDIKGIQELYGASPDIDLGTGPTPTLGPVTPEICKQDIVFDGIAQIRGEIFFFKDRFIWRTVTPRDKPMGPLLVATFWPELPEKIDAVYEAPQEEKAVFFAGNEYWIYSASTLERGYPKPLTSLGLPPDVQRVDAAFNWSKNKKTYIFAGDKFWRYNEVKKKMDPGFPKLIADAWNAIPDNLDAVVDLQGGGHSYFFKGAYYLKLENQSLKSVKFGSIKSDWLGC
In experiment [4] the test system is U-266. Nature of the experiment: Cytotoxicity against human U266 cells assessed as reduction of cell viability at 1 uM after 48 hrs by MTS assay. The experiment is classed as functional, cell-based. A digest of the protocol:
(§1)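 Multiple myeloma cells were exposed to compound at a single concentration for 48 h, alongside a DMSO vehicle control. Viability was then read by MTS assay. Each value is the mean of three determinations, deviating <10% from the mean.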

Experiment [5] relates to U-266. The experiment is described as follows: Cytotoxicity against human U266 cells assessed as reduction of cell viability at 10 uM after 48 hrs by MTS assay. The experiment is classed as functional, cell-based. A digest of the protocol: as §1
A general note: Tetrazolium dyes change colour on reduction, which living cells bring about.

The next experiment deals with DU-145. Nature of the experiment: Cytotoxicity against human DU145 cells assessed as reduction of cell viability after 48 hrs by MTS assay. The class given is functional, cell-based. Conditions: for IC50: DU-145, 48 h. A digest of the protocol: (§2)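 IC50 from cell viability read by MTS assay run to the manufacturer's protocol, after 48 h exposure to compound. Each value is the mean of three determinations, deviating <10% from the mean.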

In the next experiment the test system is A2058. The experiment is described as follows: Cytotoxicity against human A2058 cells assessed as reduction of cell viability after 48 hrs by MTS assay. The class given is functional, cell-based. Conditions: A2058, 48 h. In a few lines: as §2
A further experiment deals with MDA-MB-435. Nature of the experiment: Cytotoxicity against human MDA-MB-435 cells assessed as reduction of cell viability after 48 hrs by MTS assay. Conditions: MDA-MB-435, 48 h. The experiment is classed as functional, cell-based. A digest of the protocol:
as §2

The test system of experiment [6] is RPMI-8226. Nature of the experiment: Cytotoxicity against human RPMI8226 cells assessed as reduction of cell viability at 1 uM after 48 hrs by MTS assay. The class given is functional, cell-based. A digest of the protocol: as §1
The subject of experiment [7] is RPMI-8226. Nature of the experiment: Cytotoxicity against human RPMI8226 cells assessed as reduction of cell viability at 10 uM after 48 hrs by MTS assay. The experiment is classed as functional, cell-based. In a few lines: as §1
The test system of experiment [8] is KMS-11. Nature of the experiment: Cytotoxicity against human KMS11 cells assessed as reduction of cell viability at 1 uM after 48 hrs by MTS assay. The experiment is classed as functional, cell-based. A digest of the protocol: as §1
Experiment [9] deals with KMS-11. Nature of the experiment: Cytotoxicity against human KMS11 cells assessed as reduction of cell viability at 10 uM after 48 hrs by MTS assay. The experiment is classed as functional, cell-based. A digest of the protocol:
as §1

The source made the active and inactive calls. The rule behind the calls is not given here.

One may read the inhibition as how much of the control response was suppressed. A higher inhibition goes with a strong effect. With `CC(C)Cc1nccc2nc(N)[nH]c12`, the inhibition turned out to be 31% in [1] and 22% in experiment [2].

As to `Nc1nc2ccnc(-c3c[nH]c4ccccc34)c2[nH]1`, the figures for the inhibition in [1] and in experiment [2] were 25% and 26%, respectively.

The IC50 is the concentration that gives 50% inhibition. For the compound `Nc1nc2c(-c3cc(Br)c(Br)[nH]3)nccc2[nH]1` [AGELADINE A], in [3], half-maximal inhibition (IC50) required 1700 nM.

As to `NC1=NC2C=CC=NC(c3ccc(Cl)cc3)=C2N1` (stereo not drawn), the result with U-266 [4], in the experiment on U-266 [5], in the experiment with RPMI-8226 [6], in the experiment on RPMI-8226 [7], in the experiment on KMS-11 [8] and in the experiment on KMS-11 [9] was Active. The figures for the inhibition in experiment [1] and in experiment [2] were 27% and 54%, respectively. Further, in the experiment on DU-145, the Activity result is “Dose-dependent effect”. In addition, the IC50 with DU-145 amounted to 6.2 µM; in the experiment with A2058, 5.1 µM; with MDA-MB-435, 3.6 µM.

Consider `Nc1nc2ccnc(C3CCCCC3)c2[nH]1`, for which the inhibition in experiment [1] was determined as 9%; in experiment [2], 40%.

Take `NC1=NC2C=CC=NC(C3CCCCC3)=C2N1` (stereo not drawn): the result in the experiment on U-266 [4], in the experiment on U-266 [5], in the experiment on RPMI-8226 [6], in the experiment on RPMI-8226 [7], in the experiment with KMS-11 [8] and with KMS-11 [9] was Active. In addition, the inhibition was 23% in experiment [1] and 53% in [2]. Besides, the Activity entry in the experiment on DU-145 is “Dose-dependent effect”. Besides, the IC50 is 5 µM with DU-145, 4.5 µM with A2058 and 3.4 µM in the experiment with MDA-MB-435.

For the compound `CC(C)C1=C2NC(N)=NC2C=CC=N1` (stereo not drawn), the outcome in the experiment on U-266 [4], in the experiment with U-266 [5], with RPMI-8226 [6], in the experiment on RPMI-8226 [7], in the experiment on KMS-11 [8] and in the experiment on KMS-11 [9] was Active. The results for the inhibition in experiment [1] and in experiment [2] were 28% and 52%, respectively. Besides, the Activity entry in the experiment on DU-145 was “Dose-dependent effect”. Besides, the IC50 was found to be 7.5 µM in the experiment with DU-145, 9.5 µM in the experiment on A2058 and 6.7 µM with MDA-MB-435.

For `CC(C)c1nccc2nc(N)[nH]c12`, the inhibition turned out to be 25% in experiment [1] and 17% in experiment [2].

In the case of `CC(C)CC1=C2NC(N)=NC2C=CC=N1` (stereo not drawn), the result in the experiment on U-266 [4], in the experiment with U-266 [5], in the experiment on RPMI-8226 [6], with RPMI-8226 [7], with KMS-11 [8] and in the experiment with KMS-11 [9] was Active. The inhibition in [1] came to 27%; in experiment [2], 60%. Also, the Activity result in the experiment on DU-145 was “Dose-dependent effect”. Moreover, the figures for the IC50 in the experiment on DU-145, in the experiment with A2058 and with MDA-MB-435 were 4.3 µM, 4.1 µM and 2.9 µM, respectively.

Compound `Nc1nc2ccnc(-c3cccc4ccccc34)c2[nH]1` yielded an inhibition in [1] of 20%.

The values are drawn from ChEMBL document CHEMBL1153166, “Synthesis and anticancer activities of ageladine A and structural analogs” (Bioorg Med Chem Lett, 2010).
